# Reference: PMC6126370 (Investigational new drugs, 2017)
# How the values were obtained:
# [1] = Clinical pharmacokinetics of PU-H71 in plasma and urine; format: in vivo, human; conditions: for Urinary excretion: 1-h i.v. infusion
# How it was run: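 Patients with refractory solid tumors received the test compound (10–470 mg/m2) as a 1-h i.v. infusion. Heparinised blood was drawn on cycle 1 day 1 pre-infusion, 30 min after start, 5 min before end, and 1.5–24 h after start. Plasma was stored at −70 °C. Urine was collected every void on day 1. Plasma was acetonitrile-precipitated with deuterated internal standard and run on HPLC/MS against a control-plasma standard curve. Cmax/Tmax were taken by inspection and AUC by trapezoidal rule.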
# [2] = tested on: patients with advanced solid tumors; conditions: human, in vivo
# refractory solid tumors = test: Clinical response by RECIST 1.1; format: in vivo, human
# How it was run: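 Adults (≥18 y) with solid tumors refractory to or lacking standard therapy received the test compound i.v. over 1 h on days 1 and 8 of 21-day cycles. Doses were 10–470 mg/m2/day, escalated by modified accelerated titration and then 3+3. Response was assessed by RECIST criteria in evaluable patients.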
# [3] = tested on: human liver microsomal fractions; test: In vitro metabolism in liver microsomes or S9 fractions; format: in vitro ADME
# How it was run: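 Test compound at 1 and 10 μM was incubated with human liver microsomes or S9 fraction (0.5 mg protein/mL) with 1 mM NADPH and 3.3 mM […] in 100 mM phosphate, pH 7.4, at 37 °C with shaking. For O-methylation, 0.1 mM S-adenosyl methionine was added. Aliquots were processed like plasma and analysed by LC/MS.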
# [4] = tested on: Bcl-6-dependent diffuse large B-cell lymphoma (DLBCL), hepatocellular carcinoma (HCC), and breast cancer cell lines; conditions: preclinical studies, through induction of apoptosis; cited from earlier work
# [5] = tested on: mouse xenografts of triple negative breast cancer, lymphoma, myeloma, pancreatic, and hepatocellular carcinoma; conditions: preclinical mouse xenografts; cited from earlier work
# [6] = PU-H71 metabolites in patient plasma; format: in vivo, human; conditions: aliquot of patient plasma, Fig. 5a
# [7] = 14 patients evaluable of 17 enrolled
smiles,measurement,setting,value
"CC(C)NCCCn1c(Sc2cc3c(cc2I)OCO3)nc2c(N)ncnc21 [PU-H71, 6-amino-8-[(6-iodo-1,3-benzodioxol-5-yl)thio]-N-(1-methylethyl)-9H–purine-9-propanamine]",dependency of T1/2 to dose level,[1]; 10 to 470 mg/m^2,no dependency to dose level
same,fraction of total AUC (± SD) during the infusion,[1]; all dose levels,19.6% ± 11.3%
same,Urinary excretion,"[1]; dose level 1 (10 mg/m^2), day 1, 1 patient",5.5%
same,Urinary excretion,"[1]; dose level 4 (60 mg/m^2), day 1, 1 patient",8.8%
same,Urinary excretion,"[1]; dose level 5 (80 mg/m^2), day 1, mean ± SD of 2 patients",6.7 ± 1.3%
same,Urinary excretion,"[1]; dose level 6 (110 mg/m^2), day 1, mean ± SD of 3 patients",6.7 ±4.6%
same,Urinary excretion,"[1]; dose level 7 (150 mg/m^2), day 1, 1 patient",8.1%
same,Urinary excretion,"[1]; dose level 8 (200 mg/m^2), day 1, mean ± SD of 2 patients",6.0 ± 4.2%
same,Urinary excretion,"[1]; dose level 9 (266 mg/m^2), day 1, 1 patient",5.4%
same,Urinary excretion,"[1]; dose level 10 (354 mg/m^2), day 1, mean ± SD of 3 patients",8.6 ± 4.6%
same,Urinary excretion,"[1]; dose level 11 (470 mg/m^2), day 1, 1 patient",5.7%
same,Tmax,"[1]; human, plasma, intravenous",≤ 1 h
same,half-life,"[1]; human, plasma, intravenous",2.7 to 19.8 h
same,half-life,"[1]; human, plasma, iv",8.4 ± 3.6 h
same,AUC(0-inf),"[1]; human, plasma, iv, 10 mg/m^2",0.517 µM·h
same,AUC(0-t),"[1]; human, plasma, iv, 10 mg/m^2",0.45 µM·h
same,Cmax,"[1]; human, plasma, iv, 10 mg/m^2",0.2 µM
same,clearance,"[1]; human, plasma, iv, 10 mg/m^2",17.2 mL/min/kg
same,half-life,"[1]; human, plasma, iv, 10 mg/m^2",2.7 h
same,AUC(0-inf),"[1]; human, plasma, iv, 20 mg/m^2",1.67 µM·h
same,AUC(0-t),"[1]; human, plasma, iv, 20 mg/m^2",1.23 µM·h
same,Cmax,"[1]; human, plasma, iv, 20 mg/m^2",0.3 µM
same,clearance,"[1]; human, plasma, iv, 20 mg/m^2",10.5 mL/min/kg
same,half-life,"[1]; human, plasma, iv, 20 mg/m^2",10.5 h
same,half-life,"[1]; human, plasma, iv, 40 mg/m^2",9.2 h
same,AUC(0-inf),"[1]; human, plasma, iv, 60 mg/m^2",5.02 µM·h
same,AUC(0-t),"[1]; human, plasma, iv, 60 mg/m^2",4.55 µM·h
same,Cmax,"[1]; human, plasma, iv, 60 mg/m^2",1.3 µM
same,clearance,"[1]; human, plasma, iv, 60 mg/m^2",10.5 mL/min/kg
same,half-life,"[1]; human, plasma, iv, 60 mg/m^2",6.1 h
same,AUC(0-inf),"[1]; human, plasma, iv, 80 mg/m^2",16.8 µM·h
same,AUC(0-t),"[1]; human, plasma, iv, 80 mg/m^2",15 µM·h
same,Cmax,"[1]; human, plasma, iv, 80 mg/m^2",5.7 ± 0.1 µM
same,clearance,"[1]; human, plasma, iv, 80 mg/m^2",4.17 mL/min/kg
same,half-life,"[1]; human, plasma, iv, 80 mg/m^2",6.7 ± 0.1 h
same,AUC(0-inf),"[1]; human, plasma, iv, 110 mg/m^2",22.9 µM·h
same,AUC(0-t),"[1]; human, plasma, iv, 110 mg/m^2",19.8 µM·h
same,Cmax,"[1]; human, plasma, iv, 110 mg/m^2",7.3 ± 2.4 µM
same,clearance,"[1]; human, plasma, iv, 110 mg/m^2",4.67 mL/min/kg
same,half-life,"[1]; human, plasma, iv, 110 mg/m^2",7.6 ± 0.2 h
same,AUC(0-inf),"[1]; human, plasma, iv, 150 mg/m^2",29.5 µM·h
same,AUC(0-t),"[1]; human, plasma, iv, 150 mg/m^2",25.6 µM·h
same,Cmax,"[1]; human, plasma, iv, 150 mg/m^2",8.7 µM
same,clearance,"[1]; human, plasma, iv, 150 mg/m^2",4.5 mL/min/kg
same,half-life,"[1]; human, plasma, iv, 150 mg/m^2",7.2 h
same,AUC(0-inf),"[1]; human, plasma, iv, 200 mg/m^2",41.3 µM·h
same,AUC(0-t),"[1]; human, plasma, iv, 200 mg/m^2",34.8 µM·h
same,Cmax,"[1]; human, plasma, iv, 200 mg/m^2",8 ± 4.5 µM
same,clearance,"[1]; human, plasma, iv, 200 mg/m^2",4.33 mL/min/kg
same,half-life,"[1]; human, plasma, iv, 200 mg/m^2",7.1 ± 0.5 h
same,AUC(0-inf),"[1]; human, plasma, iv, 266 mg/m^2",90.8 µM·h
same,AUC(0-t),"[1]; human, plasma, iv, 266 mg/m^2",59.9 µM·h
same,Cmax,"[1]; human, plasma, iv, 266 mg/m^2",7.8 µM
same,clearance,"[1]; human, plasma, iv, 266 mg/m^2",2.5 mL/min/kg
same,half-life,"[1]; human, plasma, iv, 266 mg/m^2",10.2 h
same,AUC(0-inf),"[1]; human, plasma, iv, 354 mg/m^2",180 µM·h
same,AUC(0-t),"[1]; human, plasma, iv, 354 mg/m^2",114 µM·h
same,Cmax,"[1]; human, plasma, iv, 354 mg/m^2",17.3 ± 8.5 µM
same,clearance,"[1]; human, plasma, iv, 354 mg/m^2",2.17 mL/min/kg
same,half-life,"[1]; human, plasma, iv, 354 mg/m^2",11.5 ± 7.3 h
same,AUC(0-inf),"[1]; human, plasma, iv, 470 mg/m^2",203 µM·h
same,AUC(0-t),"[1]; human, plasma, iv, 470 mg/m^2",143 µM·h
same,Cmax,"[1]; human, plasma, iv, 470 mg/m^2",33.7 µM
same,clearance,"[1]; human, plasma, iv, 470 mg/m^2",2 mL/min/kg
same,half-life,"[1]; human, plasma, iv, 470 mg/m^2",10.8 h
same,given dose (± SD) recovered as free drug in urine,"[1]; total urine collected in 24 h, average for all dose levels",6.7 ± 3.0%
same,dose level of first grade ≥ 2 toxicity,[2],DL 6
same,progressive disease within the first 2 cycles,refractory solid tumors; 14 evaluable patients,Eight of the evaluable patients progressed early
same,patients with best response of stable disease,refractory solid tumors; [7],35%
same,patients with best response of stable disease for >2 cycles (number),refractory solid tumors; [7],6
same,phase 1 reactions,"[3]; NADPH, 37 °C","S-oxidation, N-dealkylation, de-iodination, and O-demethylation"
same,most active phase 1 reaction,[3]; forms catechol 501,O-demethylation
same,cytotoxicity,[4],high cytotoxicity
same,growth inhibitory effects in xenografts,[5],potent and lasting growth inhibitory effects
"NCCCn1c(Sc2cc3c(cc2I)OCO3)nc2c(N)ncnc21 [compound 471, de-isopropyl PU-H71]",peak in representative ion mass tracing,[6],observed
